Data set [1] is described as follows: Inhibition of beta lactamase OXA-48 in Klebsiella pneumoniae assessed as decrease in enzyme activity using nitrocefin as chromogenic substrate incubated for 60 mins by absorbance plate reader analysis.
In data set [2] the test system is Klebsiella pneumoniae. As to the kind of experiment: Antibacterial activity against Klebsiella pneumoniae ARC561 assessed as reduction in bacterial growth by CLSI based broth dilution method. It is filed as functional. The method in brief:
(§1)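 Broth microdilution in CAMHB following CLSI.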

The subject of data set [3] is Escherichia coli. As to the kind of experiment: Antibacterial activity against Escherichia coli ARC3627 assessed as reduction in bacterial growth by CLSI based broth dilution method. The class given is functional. The method in brief: as §1
Background: In broth dilution the organism is exposed to a series of concentrations in liquid medium.

Data set [4] in a line: Inhibition of beta lactamase TEM-1 in Escherichia coli assessed as decrease in enzyme activity using nitrocefin as chromogenic substrate incubated for 60 mins by […] plate reader analysis.
Data set [5] concerns Escherichia coli. Kind of data set: Inhibition of beta-lactamase activity in Escherichia coli ARC3627 assessed as MIC for cefpodoxime antibacterial activity at 4 ug/ml by CLSI based broth dilution method (Rvb >64 ug/ml). The note with it: dose 4.0 µg/ml.
The nature of data set [6]: Inhibition of beta lactamase AmpC in Pseudomonas aeruginosa assessed as decrease in enzyme activity using nitrocefin as chromogenic substrate incubated for 10 mins by […] plate reader analysis.
Data set [7] in a line: Inhibition of beta lactamase AmpC in Pseudomonas aeruginosa assessed as decrease in enzyme activity using nitrocefin as chromogenic substrate incubated for 60 mins by […] plate reader analysis.
The subject of data set [8] is Klebsiella pneumoniae. As to the kind of experiment: Inhibition of beta-lactamase activity in Klebsiella pneumoniae ARC561 assessed as MIC for cefpodoxime antibacterial activity at 4 ug/ml by CLSI based broth dilution method (reference value: 32 ug/ml). Conditions: dose 4.0 µg/ml.
Data set [9] can be described thus: Inhibition of beta lactamase TEM-1 in Escherichia coli assessed as decrease in enzyme activity using nitrocefin as chromogenic substrate incubated for 10 mins by […] plate reader analysis.
A short description of data set [10]: Inhibition of beta lactamase OXA-48 in Klebsiella pneumoniae assessed as decrease in enzyme activity using nitrocefin as chromogenic substrate incubated for 10 mins by […] plate reader analysis.
A short description of data set [11]: Oral bioavailability in Sprague-Dawley rat at 10 mg/kg by LC/MS/MS analysis. It is filed as ADME, organism-based. Conditions: in vivo. In short, it runs like this: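 Jugular vein-cannulated male Sprague Dawley rats (180–200 g, n = 3/route). Intravenous arm: active acid at 10 mg/kg in 0.9% saline, plasma sampled 0.08–8 h. Oral arm: prodrug at a dose equivalent to 10 mg/kg acid in 25:75 PEG 400/WFI, plasma sampled 0.25–24 h. Levels by LC/MS/MS; F = (AUCpo/AUCiv) × 100.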

The record followed here is ChEMBL document CHEMBL4765376, “Discovery of an Orally Available Diazabicyclooctane Inhibitor (ETX0282) of Class A, C, and D Serine β-Lactamases” (J Med Chem, 2020).

SMILES strings stand for the structures. ≈ marks a conversion by molar mass, not a printed value. Calls of active or inactive are those of the source. The calls are words filed in the database; no cut-off is given here.

Usually IC50 stands for the concentration needed to halve the response being measured. `CC1=C[C@@H]2CN(C(=O)N2OC(F)(F)C(=O)O)[C@@H]1C(N)=O`: the IC50 is 14 nM in data set [1]; 1.5 nM in data set [4]; 50 nM in data set [6]; 12 nM in [7]; 1.2 nM in data set [9]; 75 nM in data set [10]. Besides, the MIC result in the data set with Klebsiella pneumoniae [2], with Escherichia coli [3], in the data set with Escherichia coli [5] and in the data set on Klebsiella pneumoniae [8] was “inactive” each time.
As for `CC1=C[C@@H](C(N)=O)N2C[C@@H]1N(O[C@H](F)C(=O)O)C2=O`, the IC50 in data set [1] was found to be 70 nM; in [4], 3.2 nM; in [6], 450 nM; in data set [7], 140 nM; in data set [9], 2.3 nM; in data set [10], 370 nM. Besides, the results for the MIC in the data set with Escherichia coli [5] and in the data set on Klebsiella pneumoniae [8] were below 0.06 µg/mL and 0.25 µg/mL (≈ 0.915 µM), respectively.
Usually bioavailability stands for dose-corrected exposure relative to a reference, in per cent. Lower therefore signals poor availability. The compound `CCOC(=O)[C@H](F)ON1C(=O)N2C[C@H]1C(C)=C[C@H]2C(N)=O` (racemic) came in with a bioavailability in [11] of 71%.
On to `NC(=O)[C@@H]1C(C2CC2)=C[C@@H]2CN1C(=O)N2OC(F)C(=O)O` (single isomer, unassigned), for which the IC50 worked out at 5.2 nM in data set [1]; 24 nM in data set [4]; 290 nM in [6]; 95 nM in [7]; 18 nM in [9]; 17 nM in data set [10]. For the same compound, the MIC was above 32 µg/mL with Klebsiella pneumoniae [2], 32 µg/mL (≈ 107 µM) with Escherichia coli [3], 2 µg/mL (≈ 6.68 µM) in the data set on Escherichia coli [5] and 2 µg/mL (≈ 6.68 µM) in the data set with Klebsiella pneumoniae [8].
On to `CC1=C[C@@H](C(N)=O)N2C[C@@H]1N(O[C@@H](F)C(=O)OC(C)C)C2=O`, for which, in data set [11], the bioavailability was determined as 84%.
For the compound `NC(=O)[C@@H]1CC[C@@H]2CN1C(=O)N2OS(=O)(=O)O` [AVIBACTAM], the MIC in the data set on Klebsiella pneumoniae [2] was above 32 µg/mL; with Escherichia coli [3], 32 µg/mL (≈ 121 µM); in the data set with Escherichia coli [5], 0.5 µg/mL (≈ 1.89 µM); with Klebsiella pneumoniae [8], 1 µg/mL (≈ 3.77 µM).
Regarding `CC1=C[C@@H]2CN(C(=O)N2OCC(=O)O)[C@@H]1C(N)=O`, the 50% inhibitory concentration (IC50) was found to be 51 nM in [1]; 430 nM in [4]; 4100 nM in [6]; 1200 nM in [7]; 1500 nM in data set [9]; 150 nM in data set [10]. In addition, the MIC in the data set on Klebsiella pneumoniae [2] was above 32 µg/mL; in the data set on Escherichia coli [3], 32 µg/mL (≈ 125 µM); in the data set on Escherichia coli [5], 4 µg/mL (≈ 15.7 µM); in the data set with Klebsiella pneumoniae [8], 2 µg/mL (≈ 7.84 µM).
`CC1=C[C@@H]2CN(C(=O)N2O[C@@H](F)C(=O)O)[C@@H]1c1nnc(C(N)=O)o1`: the IC50 in data set [1] was 7.3 nM; in data set [4], 24 nM; in data set [6], 360 nM; in data set [7], 180 nM; in data set [9], 17 nM; in [10], 26 nM. Besides, the MIC in the data set on Klebsiella pneumoniae [2] is above 32 µg/mL; with Escherichia coli [3], 16 µg/mL (≈ 46.9 µM); with Escherichia coli [5], 2 µg/mL (≈ 5.86 µM); in the data set with Klebsiella pneumoniae [8] it was 2 µg/mL (≈ 5.86 µM).
The compound `CCOC(=O)[C@@H](F)ON1C(=O)N2C[C@H]1C=C(C)[C@H]2C(N)=O` displayed a bioavailability in [11] of 45%.
In the case of `CC1=C[C@@H]2CN(C(=O)N2O[C@H](F)C(=O)O)[C@@H]1C(N)=O`, the concentration for half-maximal inhibition (IC50) in data set [1] stood at 15 nM; in data set [4], 1.4 nM; in data set [6], 41 nM; in [7] it was 11 nM; in data set [9], 0.73 nM; in [10], 71 nM. In addition, the MIC in the data set with Klebsiella pneumoniae [2] is 32 µg/mL (≈ 117 µM); in the data set on Escherichia coli [3] it was 2 µg/mL (≈ 7.32 µM); with Escherichia coli [5], 0.06 µg/mL (≈ 0.22 µM); in the data set with Klebsiella pneumoniae [8], 0.25 µg/mL (≈ 0.915 µM).
Turning to `CC1=C[C@@H]2CN(C(=O)N2O[C@@H](F)C(=O)O)[C@@H]1C(=O)NC1COC1`, the IC50 is 12 nM in [1]; 660 nM in data set [4]; 260 nM in data set [6]; 54 nM in data set [7]; 440 nM in data set [9]; 55 nM in data set [10]. Further, the MIC with Klebsiella pneumoniae [2] is above 32 µg/mL; in the data set on Escherichia coli [3], 16 µg/mL (≈ 48.6 µM); in the data set on Escherichia coli [5] it was above 32 µg/mL; in the data set on Klebsiella pneumoniae [8], 4 µg/mL (≈ 12.1 µM).
Take `CC1=C[C@@H]2CN(C(=O)N2O[C@@H](F)C(=O)O)[C@@H]1C(=O)NOCC1CC1`: the IC50 in data set [1] amounted to 87 nM; in data set [4] it was 26 nM; in data set [6] it was 700 nM; in [7], 130 nM; in data set [9], 18 nM; in data set [10], 400 nM. The MIC in the data set on Klebsiella pneumoniae [2] is above 32 µg/mL; in the data set on Escherichia coli [3], above 32 µg/mL; with Escherichia coli [5] it was 16 µg/mL (≈ 46.6 µM); with Klebsiella pneumoniae [8], 4 µg/mL (≈ 11.7 µM).
As for `CC1=C[C@@H](C(N)=O)N2C[C@@H]1N(O[C@@H](F)C(=O)O)C2=O` (racemic), the 50% inhibitory concentration (IC50) in data set [1] turned out to be 19 nM; in data set [4], 26 nM; in data set [6] it was 1300 nM; in data set [7], 300 nM; in data set [9], 20 nM; in data set [10], 67 nM. Moreover, the MIC with Klebsiella pneumoniae [2] is above 32 µg/mL; in the data set with Escherichia coli [5], below 0.06 µg/mL; in the data set on Klebsiella pneumoniae [8], 0.06 µg/mL (≈ 0.22 µM).
Consider `CC1=C[C@@H]2CN(C(=O)N2O[C@@H](F)C(=O)O)[C@@H]1C(=O)NCCNS(N)(=O)=O`, for which the IC50 in data set [1] was found to be 420 nM; in [4] it was 83 nM; in [6] it was 53 nM; in [7] it was 14 nM; in data set [9] it was 55 nM; in data set [10], 2000 nM. The MIC is above 32 µg/mL in the data set on Klebsiella pneumoniae [2], 2 µg/mL (≈ 5.06 µM) with Escherichia coli [3], below 0.06 µg/mL in the data set on Escherichia coli [5] and 0.125 µg/mL (≈ 0.316 µM) in the data set with Klebsiella pneumoniae [8].
Compound `CC1=C[C@@H]2CN(C(=O)N2O[C@H](F)C(=O)OC(C)OC(=O)OC(C)C)[C@@H]1C(N)=O` (stereo not given in full) registered a bioavailability in data set [11] of 11%.
Take `CC1=C[C@@H]2CN(C(=O)N2O[C@@H](F)C(=O)O)[C@@H]1C(=O)NCCS(N)(=O)=O`: the IC50 in [1] was found to be 410 nM; in [4], 57 nM; in [6], 22 nM; in data set [7] it was 4.1 nM; in data set [9] it was 48 nM; in [10], 2200 nM. In addition, the MIC in the data set on Klebsiella pneumoniae [2] is above 32 µg/mL; in the data set with Escherichia coli [3] it was 4 µg/mL (≈ 10.5 µM); in the data set on Escherichia coli [5] it was below 0.06 µg/mL; in the data set on Klebsiella pneumoniae [8] it was 1 µg/mL (≈ 2.63 µM).
In [11], `CC1=C[C@@H]2CN(C(=O)N2O[C@H](F)C(=O)OC(C)C)[C@@H]1C(N)=O` had a bioavailability of 38%.
Regarding `CC1=C[C@@H]2CN(C(=O)N2O[C@@H](F)C(=O)O)[C@@H]1C(N)=O`, the IC50 in data set [1] worked out at 15 nM; in [4], 19 nM; in data set [6] it was 180 nM; in data set [7], 71 nM; in data set [9] it was 13 nM; in data set [10], 63 nM. In addition, the MIC was above 32 µg/mL in the data set on Klebsiella pneumoniae [2], 8 µg/mL (≈ 29.3 µM) in the data set on Escherichia coli [3], 1 µg/mL (≈ 3.66 µM) in the data set on Escherichia coli [5] and 2 µg/mL (≈ 7.32 µM) in the data set on Klebsiella pneumoniae [8].
Turning to `CC1=C[C@@H]2CN(C(=O)N2OC(C)(F)C(=O)O)[C@@H]1C(N)=O` (stereo not given in full), the IC50 in data set [1] came out at 22000 nM; in [4], 230 nM; in data set [6], 1400 nM; in data set [7] it was 400 nM; in data set [9], 680 nM; in data set [10], 89000 nM. Also, the MIC in the data set on Klebsiella pneumoniae [2] is above 32 µg/mL; with Escherichia coli [3], above 32 µg/mL; in the data set with Escherichia coli [5] it was 2 µg/mL (≈ 6.96 µM); in the data set with Klebsiella pneumoniae [8] it was 2 µg/mL (≈ 6.96 µM).
Regarding `CC1=C[C@@H](C(N)=O)N2C[C@@H]1N(OCC(=O)O)C2=O`, the IC50 was 530 nM in [1]; 150 nM in data set [4]; 14000 nM in [6]; 4600 nM in data set [7]; 340 nM in data set [9]; 66 nM in data set [10]. In addition, the MIC in the data set on Klebsiella pneumoniae [2] was 32 µg/mL (≈ 125 µM); with Escherichia coli [3], 2 µg/mL (≈ 7.84 µM); with Escherichia coli [5], below 0.06 µg/mL; in the data set with Klebsiella pneumoniae [8] it was 0.125 µg/mL (≈ 0.49 µM).
With `CCOC(=O)[C@@H](F)ON1C(=O)N2C[C@H]1C(C)=C[C@H]2C(N)=O`, in data set [11], the bioavailability turned out to be 75%.
For the compound `CC1=C[C@@H]2CN(C(=O)N2OS(=O)(=O)O)[C@@H]1C(N)=O`, the IC50 in data set [1] is 5 nM; in [6], 8 nM; in [7] it was 5.8 nM; in data set [10] it was 24 nM. The MIC is 8 µg/mL (≈ 28.9 µM) with Klebsiella pneumoniae [2], 0.25 µg/mL (≈ 0.902 µM) with Escherichia coli [3], below 0.06 µg/mL in the data set on Escherichia coli [5] and below 0.06 µg/mL in the data set on Klebsiella pneumoniae [8].
